In the RNAGym collection of RNA variant scans (doi:10.1126/science.aae0568):
This sample holds only a part of the variants without activity.

B1: tRNA (parent)
chain: GUUCCGUUGGCGUAAUGGUAACGCGUCUCCCUCCUAAGGAGAAGACUGCGGGUUCGAGUCCCGUACGGAACG

Variants of: B1
Assay: yeast fitness relative to wild type (ratio to wild type); higher = fitter; tRNA-Arg(CCU), competitive growth, 37 C, YPD
Procedure, shortened: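 Variants of the tRNA-Arg(CCU) gene were chemically synthesised with a 3% per-site mutation rate across 69 sites and placed at the native genomic locus in Saccharomyces cerevisiae. Six parallel replicates of the pooled strains were competed in YPD at 37°C for 24 hours, and gene amplicons from the start and end populations were read by 100-nucleotide paired-end sequencing. Darwinian fitness relative to wild type was derived from changes in genotype frequencies. Genotypes required ≥ 100 starting reads, and estimates < 0.5 were set to 0.5.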

Point of comparison: GUUCCGUUGGCGUGAUGGUAACGCGUCUCCCUCCUUAGGAGAAGAAUGCGGGUUCGAGUCCCGUACGGAACG [A14G A36U C46A], yeast fitness 0.576. Against it:
- GUUCCGUUGGCGUGAUGGUAACGCGUCUCCCUCCUAAGGAGCAGACUGCGGGUUCGAGUCCCGUACGGAACG [A14G A42C] — higher, 0.762
- GUUCCGUUGGCGUGAUGGUAACGCGUCUCCCUCCUAAGGAGGAGACUGCGGGUUAGAGUCCCGUACGGAACG [A14G A42G C55A] — lower, ≤ 0.5
- GUUCCGUUGGCGUGAUGGUAACGCGUCUCCCUCCUAAGGAGAAGACUGCGGGUUCGGGUCCCGUACGGAACG [A14G A57G] — higher, 0.905
- GUUCCGUUGGCGUGAUGGUAACGCGUCUCCCUCCUAAGGAGAAGACUGCGGGUUCGUGUCCCGUACGGAACG [A14G A57U] — lower, 0.563
- GUUCCGUUGGCGUGAUGGUAACGCGUCUCCCUCCUAAGGAGAAGUCUGCGGGUUCGAGUCCCGUACGGAACG [A14G A45U] — higher, 0.746
- GUUCCGUUGGCGUGAUGGUAACGCGUCUCCCUCCUAAGGAGAAGGCUGCGGGUUCGAGUCCCGUACGGAACG [A14G A45G] — higher, 0.919
- GUUCCGUUGGCGUGAUGGUAAUGCGUCUCCCUCCUAAGGAGAAGACUGAGGGUUCGAGUCCCGUACGGAACG [A14G C22U C49A] — lower, ≤ 0.5
- GUUCCGUUGGCGUGAUGGUAAGGCGUCUCCCUUCUAAGGAGAAGACUGCGGGUUCGAAUACCGUACGGAACG [A14G C22G C33U G58A C60A] — lower, 0.51
- GUUCCGUUGGCGUGAUGGUAAAGCGUAUUCCUCCUAAGGAGCAGACUGCGGGUUCGUGUACCGUACGGAACG [A14G C22A C27A C29U A42C A57U C60A] — lower, ≤ 0.5
- GUUCCGUUGGCGUGAUGGUAACGCGUCUCCCUCCUAAGGGGUAGACUGCGGGUUCGAGUCCCGUACCGAACG [A14G A40G A42U G67C] — higher, 0.665
- GUUCCGUUGGCGUGAUGGUAACGCGUCUCCCUCCUAAGGAGCUGACUGCGGGUUCGAGACCGGUUCGGAACG [A14G A42C A43U U59A C62G A65U] — lower, ≤ 0.5
- GUUCCGUUGGCGUGAUGGUAACGGGUCUCCCUCCUAAGGGGAAGACUGCGGGAUCGAGUCCCGUACGCAACG [A14G C24G A40G U53A G68C] — lower, ≤ 0.5
- GUUCCGUUGGCGUGAUGGUAACGCGUCUCCCUCCUAAGGAGCAGACUGCGGGUACGAGUCCCGUACGGAACG [A14G A42C U54A] — lower, ≤ 0.5
- GUUCCGUUGGCGUGAUGGUAACGCGUCUCCCUCCUAAGGGGAUGACUGCCGGUUCGAGUCCCGUACGGUACG [A14G A40G A43U G50C A69U] — lower, ≤ 0.5
- GUUCCGUUGGCGUGAUGGUAACGCGUCUCCCUCCUAAGGAGAAGUCUGCGGGUUCGAGUCCCGUACGGCACG [A14G A45U A69C] — higher, 0.748
- GUUCCGUUGGCGUGAUGGUAACGCGUCUCCCUCCUAAGGAGAAGACUGCGGGUUCGAGUCCCGUACGGAGCG [A14G A70G] — higher, 0.861
- GUUCCGUUGGCGUGAUGGUAACGCGUCUCCCUCCUAAGGAGAAGACUGCGGGUUCGAGUCCCGUACGGACCG [A14G A70C] — higher, 0.803
- GUUCCGUUGGCGUGAUGGUAACGCGUCUCCCUCCUGAGGAGAAGACUGCGCGUUCGAGGCCCGUACGGAACG [A14G A36G G51C U59G] — lower, ≤ 0.5
- GUUCCGUUGGCGUGAUGGUAACGCGUCUCCCUCCUAUGGAGAAGACUGCGGGUUCGAGUCCCGUCCGGAACG [A14G A37U A65C] — lower, 0.543
- GUUCCGUUGGCGUGAUGGUAACGCGUCUCCCUCCUAAGGCGAAGACUGCGGGUUCGAGUUCGGUACGGAACG [A14G A40C C60U C62G] — lower, ≤ 0.5
- GUUCCGUUGGCGUGAUGGUAACGCGUCUCCCUCCUAAGGAGUAGACUGCGGGUUUGAGCCCCAUCCGGAACG [A14G A42U C55U U59C G63A A65C] — lower, ≤ 0.5
- GUUCCGUUGGCGUGAUGGUAACGCGUCUCCCUCCUAAGGAGAAGGCUGCGGGUUCGAGUCCCGUUCGCAACG [A14G A45G A65U G68C] — lower, ≤ 0.5
- GUUCCGUUGGCGUGAUGGUAACGCGUCUCCCUCCUGAGGAGAAGGCUGCGGGUUCGAGUCCCGUUCGGAACG [A14G A36G A45G A65U] — lower, ≤ 0.5
- GUUCCGUUGGCGUGAUGGUAACGCGUCUCCCUCCUAAGGAGUAGACUGCGGGUUCGAGUCCAGUACGGAACG [A14G A42U C62A] — lower, ≤ 0.5
- GUUCCGUUGGCGUGAUGGUAACGCGUCUCCCUCCUAAGGAGACGACUGCAGGUUCGAGUCCCGUACGGAACG [A14G A43C G50A] — lower, 0.558
- GUUCCGUUGGCGUGAUGGUAACGCGUCUCCCUCCUCAGGAGAAGACUGCGGGUUCGAGUCCCGUACGGCACG [A14G A36C A69C] — lower, ≤ 0.5
- GUUCCGUUGGCGUGAUGGUAACGAGUCUCCCUCGUAACGAGAAGACUGCGGGUUCGAGUCCCGUACGGAACG [A14G C24A C34G G38C] — lower, ≤ 0.5
- GUUCCGUUGGCGUGAUGGUAACGCGUCUCCCUCCUAAGGGAAAGUCUGCGGGUUCGAGUCCCGUACGGAACG [A14G A40G G41A A45U] — higher, 0.686
- GUUCCGUUGGCGUGAUGGUAACGCGUCUCCCUCCUGAGGAGAAGACUGCGGGUUCGAGUCCCGUACGGAACG [A14G A36G] — higher, 0.8
- GUUCCGUUGGCGUGAUGGUAACGCGUCUCCCUCCUAAGGAGAUGACUGCGGGUUCGAGUCCCGUUCGGAACG [A14G A43U A65U] — higher, 0.748
- GUUCCGUUGGCGUGAUGGUAAGGCGUCUCCCUCCUAAGGAGAAGACUGCGGGUUCGAGUCCCGUACGGACCG [A14G C22G A70C] — higher, 0.637
- GUUCCGUUGGCGUGAUGGUAACGCGUCUCCCUCCUAAGGCGAAGACUGCGGGUUAGAGUCCCGUAAGGAACG [A14G A40C C55A C66A] — lower, ≤ 0.5
- GUUCCGUUGGCGUGAUGGUAAGGCGUCUGCCUCCUAAGGACAAGACUGCGGGUUCGAGUCCCGUACGGAACG [A14G C22G C29G G41C] — lower, ≤ 0.5
- GUUCCGUUGGCGUGAUGGUAACGCGUCUCCCUCCUAAGGCGAAGACUGCGGGUUCGAGGGCCGUACGGAACG [A14G A40C U59G C60G] — lower, ≤ 0.5
- GUUCCGUUGGCGUGAUGGUAACGCGUCUCCCUCCUAAGGAGACGACUGCGGGUUCGAGUCCCGUAGGGUACG [A14G A43C C66G A69U] — lower, ≤ 0.5
- GUUCCGUUGGCGUGAUGGUAAGGCGUCUCCCUCCCAAGGAGAAGACUGCGGGUUCGCGUCCCGUACGGAACG [A14G C22G U35C A57C] — lower, ≤ 0.5
- GUUCCGUUGGCGUGAUGGUAACGAGAGUCCCCCCUAAGGAGAAGACUGCGGGUUCGAGUUCCGUACGGAACG [A14G C24A U26A C27G U32C C60U] — lower, ≤ 0.5
